ChEMBL document CHEMBL1139893, “Triterpene glycosides from the flower petals of sunflower (Helianthus annuus) and their anti-inflammatory activity” (2007)

Assays:
Mus musculus [1] = experiment: Antiinflammatory activity in ICR mouse assessed as inhibition of TPA-induced edema per ear applied topically 30 mins before TPA treatment; assay type: functional
Outline: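 Female SPF ICR mice. TPA (1.7 nmol, 1 µg) in 20 µL acetone was applied to the right ear only, 10 µL to each of the inner and outer surfaces. Sample or vehicle (CHCl3-MeOH 1:1, 20 µL) was applied topically about 30 min beforehand. Ear thickness was read with a pocket gauge before and 6 h after TPA. ID50 came from probit-graphic interpolation across four dose levels, five mice each.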

Mus musculus [2] = experiment: Inhibitory ratio of TPA-induced edema in presence of drug to TPA-induced edema in ICR mouse; assay type: functional
Outline: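 Topical sample at 1.0 mg/ear, or CHCl3-MeOH (1:1, 20 µL) vehicle control, given about 30 min before TPA (1.7 nmol in 20 µL acetone) on the right ear of female ICR mice. Ear thickness was gauged before and 6 h after TPA. InhR = [(Edema A − Edema B)/Edema A] × 100. Mean of five mice, Student's t-test.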

**Q.** How did the ID50 (Mus musculus [1]) turn out when `C[C@@H]1O[C@@H](O[C@@H]2[C@@H](O)[C@H](O[C@H]3CC[C@]4(C)[C@H]5CC=C6[C@@H]7CC(C)(C)CC[C@]7(C(=O)O[C@@H]7O[C@H](CO)[C@@H](O)[C@H](O)[C@H]7O[C@@H]7O[C@@H](C)[C@H](O)[C@@H](O)[C@H]7O)[C@H](O)C[C@@]6(C)[C@]5(C)CC[C@H]4C3(C)C)O[C@H](CO)[C@H]2O[C@@H]2OC[C@@H](O)[C@H](O)[C@H]2O)[C@H](O)[C@H](O)[C@H]1O` [HELIANTHOSIDE 5] was run?
**A.** 155 nmol

**Q.** What about the Ratio (Mus musculus [2]) of the same compound?
**A.** 63%

**Q.** `C[C@@H]1O[C@@H](O[C@@H]2[C@@H](O)[C@H](O[C@H]3CC[C@]4(C)[C@H]5CC=C6[C@@H]7CC(C)(C)CC[C@]7(C(=O)O[C@@H]7OC[C@H](O)[C@H](O)[C@H]7O[C@@H]7O[C@@H](C)[C@H](O[C@@H]8O[C@H](CO)[C@@H](O)[C@H](O)[C@H]8O)[C@@H](O)[C@H]7O)[C@H](O)C[C@@]6(C)[C@]5(C)CC[C@H]4C3(C)C)O[C@H](CO)[C@H]2O[C@@H]2OC[C@@H](O)[C@H](O)[C@H]2O)[C@H](O)[C@H](O)[C@H]1O` [HELIANTHOSIDE 2] was tested. Which ID50 (Mus musculus [1]) did it give?
**A.** 135 nmol

**Q.** And the Ratio (Mus musculus [2])?
**A.** 77%

**Q.** How did the ID50 (Mus musculus [1]) turn out when `C[C@]12CCC(=O)C=C1CC[C@@H]1[C@@H]2[C@@H](O)C[C@@]2(C)[C@H]1CC[C@]2(O)C(=O)CO` [HYDROCORTISONE] was run?
**A.** 83 nmol

**Q.** What about the Ratio (Mus musculus [2]) of the same compound?
**A.** 99%

**Q.** What does the source list for `C[C@@H]1O[C@@H](O[C@H]2[C@H](O[C@H]3CC[C@]4(C)[C@H]5CC=C6[C@@H]7CC(C)(C)CC[C@]7(C(=O)O[C@@H]7O[C@H](CO)[C@@H](O)[C@H](O)[C@H]7O[C@@H]7O[C@@H](C)[C@H](O[C@@H]8O[C@H](CO)[C@@H](O)[C@H](O)[C@H]8O)[C@@H](O)[C@H]7O)[C@H](O)C[C@@]6(C)[C@]5(C)CC[C@H]4C3(C)C)O[C@H](CO)[C@@H](O[C@@H]3OC[C@@H](O)[C@H](O)[C@H]3O)[C@@H]2O)[C@H](O)[C@H](O)[C@H]1O` [HELIANTHOSIDE 3]?
**A.** ID50 (Mus musculus [1]): 156 nmol; Ratio (Mus musculus [2]): 73%

**Q.** Which ID50 (Mus musculus [1]) does the source give for `C[C@@H]1O[C@@H](O[C@@H]2[C@@H](O)[C@H](O[C@H]3CC[C@@]4(C)[C@@H](CC[C@]5(C)[C@@H]4CC=C4[C@@H]6CC(C)(C)CC[C@]6(C(=O)O[C@@H]6OC[C@@H](O)[C@H](O)[C@H]6O[C@@H]6O[C@@H](C)[C@H](O[C@@H]7O[C@H](CO)[C@@H](O)[C@H](O)[C@H]7O)[C@@H](O)[C@H]6O)[C@H](O)C[C@]45C)[C@]3(C)CO)O[C@H](CO)[C@H]2O[C@@H]2OC[C@@H](O)[C@H](O)[C@H]2O)[C@H](O)[C@H](O)[C@H]1O` [HELIANTHOSIDE 4] here?
**A.** 262 nmol

**Q.** And the Ratio (Mus musculus [2])?
**A.** 75%

**Q.** For `C[C@@H]1O[C@@H](O[C@H]2CC[C@]3(C)[C@H]4CC=C5[C@@H]6CC(C)(C)CC[C@]6(C(=O)OC6OC[C@@H](O)[C@@H](O)[C@@H]6O[C@@H]6O[C@@H](C)[C@H](O[C@@H]7O[C@H](CO)[C@@H](O)[C@H](O)[C@H]7O)[C@@H](O)[C@H]6O)[C@H](O)C[C@@]5(C)[C@]4(C)CC[C@H]3C2(C)C)[C@H](O)[C@H](O)[C@H]1OC1OC[C@@H](O)[C@H](O)[C@H]1O` (stereo partly specified) [HELIANTHOSIDE B], which ID50 (Mus musculus [1]) is on record?
**A.** 65 nmol

**Q.** And the Ratio (Mus musculus [2])?
**A.** 80%

**Q.** `C[C@@H]1O[C@@H](O[C@H]2[C@H](O[C@H]3CC[C@]4(C)[C@H]5CC=C6[C@@H]7CC(C)(C)CC[C@]7(C(=O)O[C@@H]7OC[C@H](O)[C@H](O)[C@H]7O[C@@H]7O[C@@H](C)[C@H](O[C@@H]8O[C@H](CO)[C@@H](O)[C@H](O)[C@H]8O)[C@@H](O)[C@H]7O)CC[C@@]6(C)[C@]5(C)CC[C@H]4C3(C)C)O[C@H](CO)[C@@H](O[C@@H]3OC[C@@H](O)[C@H](O)[C@H]3O)[C@@H]2O)[C@H](O)[C@H](O)[C@H]1O` [HELIANTHOSIDE 1] was tested. Which ID50 (Mus musculus [1]) did it give?
**A.** 144 nmol

**Q.** What about the Ratio (Mus musculus [2]) of the same compound?
**A.** 71%

**Q.** What does the source list for `COc1ccc2c(c1)c(CC(=O)O)c(C)n2C(=O)c1ccc(Cl)cc1` [INDOMETHACIN]?
**A.** ID50 (Mus musculus [1]): 838 nmol; Ratio (Mus musculus [2]): 96%
